Source: ChEMBL document CHEMBL1143707, “7-Arylpiperazinylalkyl and 7-tetrahydroisoquinolinylalkyl derivatives of 8-alkoxy-purine-2,6-dione and some of their purine-2,6,8-trione analogs as 5-HT(1A), 5-HT(2A), and 5-HT(7) serotonin receptor ligands” (Bioorg Med Chem, 2007)

Assays:
Mus musculus [1] = assay: Effect on compound induced hypothermia in Swiss Albino mouse at 10 mg/kg, ip in presence of 0.1 mg/kg WAY 100635 after 60 mins relative to control; type: functional
Outline: (§1)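 Male Albino Swiss mice; WAY 100635 0.1 mg/kg sc (in distilled water) 15 min before ip compound (1% Tween 80); rectal temperature at 30 and 60 min after compound; Δt from basal; n = 8/group; mean ± SEM.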

[2] = biological target: T1, 5-hydroxytryptamine receptor 1A (Rattus norvegicus, UniProt P19327); assay: Displacement of [3H]8-OH-DPAT from rat brain 5HT1A receptor
T1 sequence (P19327 whole entry): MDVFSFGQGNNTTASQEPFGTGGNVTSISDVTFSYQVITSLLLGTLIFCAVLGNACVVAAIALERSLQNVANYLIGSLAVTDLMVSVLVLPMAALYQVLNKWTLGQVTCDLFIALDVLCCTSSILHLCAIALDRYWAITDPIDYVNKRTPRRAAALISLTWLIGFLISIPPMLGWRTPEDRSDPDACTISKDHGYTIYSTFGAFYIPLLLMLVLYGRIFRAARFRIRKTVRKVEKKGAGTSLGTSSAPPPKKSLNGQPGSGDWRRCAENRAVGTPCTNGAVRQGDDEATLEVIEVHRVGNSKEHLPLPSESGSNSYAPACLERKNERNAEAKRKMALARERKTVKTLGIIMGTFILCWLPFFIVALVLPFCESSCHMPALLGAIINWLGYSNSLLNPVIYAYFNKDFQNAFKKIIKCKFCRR
Outline: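 Rat hippocampal membranes; 1 nM [3H]-8-OH-DPAT; nonspecific binding with 10 μM 5-HT; 8–10 competitor concentrations in triplicate, ≥3 experiments; GF/B filtration, ice-cold buffer washes, scintillation counting; Ki by nonlinear regression with Cheng–Prusoff.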

[3] = biological target: 5-hydroxytryptamine receptor 2A (Rattus norvegicus, UniProt P14842); assay: Displacement of [3H]ketanserin from rat brain 5HT2A receptor
Outline: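 Rat brain membranes; 0.6 nM [3H]-ketanserin; nonspecific binding with 1 μM methysergide; 8–10 competitor concentrations in triplicate, ≥3 experiments; GF/B filtration, scintillation counting; Ki via Cheng–Prusoff.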

[4] = biological target: 5-hydroxytryptamine receptor 7 (Rattus norvegicus, UniProt P32305); assay: Displacement of [3H]5CT from 5HT7 receptor in Wistar rat hyphalamic membrane; type: cell membranes
Mus musculus [5] = assay: Decrease in body temperature in Swiss Albino mouse at 5 mg/kg, ip administered 30 mins before the test measured after 30 mins relative to control; type: functional; conditions: route intraperitoneal
Outline: (§2)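 Male Albino Swiss mice (24-28 g) given compound ip in 1% aqueous Tween 80 (10 mL/kg); rectal temperature read at 30, 60, 90 and 120 min post-dose; Δt versus basal temperature taken at start (initial ~36.0 °C); n = 8/group; mean ± SEM.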

Mus musculus [6] = assay: Decrease in body temperature in Swiss Albino mouse at 5 mg/kg, ip administered 30 mins before the test measured after 60 mins relative to control; type: functional; conditions: route intraperitoneal; outline: as §2
Mus musculus [7] = assay: Decrease in body temperature in Swiss Albino mouse at 5 mg/kg, ip administered 30 mins before the test measured after 90 mins relative to control; type: functional; conditions: route intraperitoneal; outline: as §2
Mus musculus [8] = assay: Decrease in body temperature in Swiss Albino mouse at 5 mg/kg, ip administered 30 mins before the test measured after 120 mins relative to control; type: functional; conditions: route intraperitoneal; outline: as §2
Mus musculus [9] = assay: Effect on body temperature in Swiss Albino mouse assessed as decrease at 10 mg/kg, ip after 30 mins relative to initial temperature; type: functional; conditions: route intraperitoneal; outline: as §2
Mus musculus [10] = assay: Effect on body temperature in Swiss Albino mouse assessed as decrease at 10 mg/kg, ip after 60 mins relative to initial temperature; type: functional; conditions: route intraperitoneal; outline: as §2
Mus musculus [11] = assay: Effect on body temperature in Swiss Albino mouse assessed as decrease at 10 mg/kg, ip after 90 mins relative to initial temperature; type: functional; conditions: route intraperitoneal; outline: as §2
Mus musculus [12] = assay: Effect on body temperature in Swiss Albino mouse assessed as decrease at 10 mg/kg, ip after 120 mins relative to initial temperature; type: functional; conditions: route intraperitoneal; outline: as §2
Mus musculus [13] = assay: Effect on compound induced hypothermia in Swiss Albino mouse at 10 mg/kg, ip in presence of 0.1 mg/kg WAY 100635 after 30 mins relative to control; type: functional; outline: as §1
Mus musculus [14] = assay: Effect on compound induced hypothermia in Swiss Albino mouse at 2.5 mg/kg, ip in presence of 0.1 mg/kg WAY 100635 after 60 mins relative to control; type: functional; outline: as §1
Mus musculus [15] = assay: Anxiolytic activity in Swiss Albino mouse assessed as number of punished crossings for 60 secs at 2.5 mg/kg, ip administered 30 mins before the test in four-plate test; type: functional; conditions: route intraperitoneal
Outline: (§3)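 Male Albino Swiss mice (24-28 g), ip in 1% Tween 80 (10 mL/kg) 30 min before test; box with four metal floor plates, 120 V for 0.5 s on each plate-to-plate crossing after 15 s free exploration, 3 s shock-free if running continues; punished crossings counted over 60 s; n = 9-10/group; mean ± SEM.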

Mus musculus [16] = assay: Anxiolytic activity in Swiss Albino mouse assessed as number of punished crossings for 60 secs at 5 mg/kg, ip administered 30 mins before the test in four-plate test; type: functional; conditions: route intraperitoneal; outline: as §3
Mus musculus [17] = assay: Anxiolytic activity in Swiss Albino mouse assessed as number of punished crossings for 60 secs at 10 mg/kg, ip administered 30 mins before the test in four-plate test; type: functional; conditions: route intraperitoneal; outline: as §3
Mus musculus [18] = assay: Decrease in body temperature in Swiss Albino mouse at 2.5 mg/kg, ip administered 30 mins before the test measured after 30 mins relative to control; type: functional; conditions: route intraperitoneal; outline: as §2
Mus musculus [19] = assay: Decrease in body temperature in Swiss Albino mouse at 2.5 mg/kg, ip administered 30 mins before the test measured after 60 mins relative to control; type: functional; conditions: route intraperitoneal; outline: as §2
Mus musculus [20] = assay: Decrease in body temperature in Swiss Albino mouse at 2.5 mg/kg, ip administered 30 mins before the test measured after 90 mins relative to control; type: functional; conditions: route intraperitoneal; outline: as §2
Mus musculus [21] = assay: Decrease in body temperature in Swiss Albino mouse at 2.5 mg/kg, ip administered 30 mins before the test measured after 120 mins relative to control; type: functional; conditions: route intraperitoneal; outline: as §2
Mus musculus [22] = assay: Effect on compound induced hypothermia in Swiss Albino mouse at 2.5 mg/kg, ip in presence of 0.1 mg/kg WAY 100635 after 30 mins relative to control; type: functional; outline: as §1
Mus musculus [23] = assay: Antidepressant activity in Swiss Albino mouse assessed as immobility time during final 4 mins of 6 mins session at 2.5 mg/kg, ip administered 30 mins before the test in forced-swimming test; type: functional; conditions: route intraperitoneal
Outline: (§4)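 Male Albino Swiss mice (24-28 g), ip in 1% aqueous Tween 80 suspension (10 mL/kg), 30 min pretest; single glass cylinder (25 cm high, 10 cm diameter), 6 cm water at 23–25 °C for 6 min; immobility (floating, minimal head-keeping movements) timed over final 4 min; n = 9-10/group; mean ± SEM.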

Mus musculus [24] = assay: Antidepressant activity in Swiss Albino mouse assessed as immobility time during final 4 mins of 6 mins session at 5 mg/kg, ip administered 30 mins before the test in forced-swimming test; type: functional; conditions: route intraperitoneal; outline: as §4
Mus musculus [25] = assay: Antidepressant activity in Swiss Albino mouse assessed as immobility time during final 4 mins of 6 mins session at 10 mg/kg, ip administered 30 mins before the test in forced-swimming test; type: functional; conditions: route intraperitoneal; outline: as §4
Mus musculus [26] = assay: Antidepressant activity in Swiss Albino mouse assessed as immobility time during final 4 mins of 6 mins session at 20 mg/kg, ip administered 30 mins before the test in forced-swimming test; type: functional; conditions: route intraperitoneal; outline: as §4
Mus musculus [27] = assay: Locomotor activity in Swiss Albino mouse assessed as number of crossings in 6 mins at 5 mg/kg, ip administered 30 mins before the test; type: functional; conditions: route intraperitoneal
Outline: (§5)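 Male Albino Swiss mice dosed ip 30 min before test (compound in 1% Tween 80; imipramine in distilled water); individual cages with IR beam sensors, consecutive beam breaks scored as ambulatory counts during first 6 min and over a 30-min session; n = 10/group; mean ± SEM.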

Mus musculus [28] = assay: Locomotor activity in Swiss Albino mouse assessed as number of crossings in 6 mins at 10 mg/kg, ip administered 30 mins before the test; type: functional; conditions: route intraperitoneal; outline: as §5
Mus musculus [29] = assay: Locomotor activity in Swiss Albino mouse assessed as number of crossings in 6 mins at 20 mg/kg, ip administered 30 mins before the test; type: functional; conditions: route intraperitoneal; outline: as §5
Mus musculus [30] = assay: Locomotor activity in Swiss Albino mouse assessed as number of crossings in 30 mins at 5 mg/kg, ip administered 30 mins before the test; type: functional; conditions: route intraperitoneal; outline: as §5
Mus musculus [31] = assay: Locomotor activity in Swiss Albino mouse assessed as number of crossings in 30 mins at 10 mg/kg, ip administered 30 mins before the test; type: functional; conditions: route intraperitoneal; outline: as §5
Mus musculus [32] = assay: Locomotor activity in Swiss Albino mouse assessed as number of crossings in 30 mins at 20 mg/kg, ip administered 30 mins before the test; type: functional; conditions: route intraperitoneal; outline: as §5

5-hydroxytryptamine receptor 7, sequence (P32305 whole entry): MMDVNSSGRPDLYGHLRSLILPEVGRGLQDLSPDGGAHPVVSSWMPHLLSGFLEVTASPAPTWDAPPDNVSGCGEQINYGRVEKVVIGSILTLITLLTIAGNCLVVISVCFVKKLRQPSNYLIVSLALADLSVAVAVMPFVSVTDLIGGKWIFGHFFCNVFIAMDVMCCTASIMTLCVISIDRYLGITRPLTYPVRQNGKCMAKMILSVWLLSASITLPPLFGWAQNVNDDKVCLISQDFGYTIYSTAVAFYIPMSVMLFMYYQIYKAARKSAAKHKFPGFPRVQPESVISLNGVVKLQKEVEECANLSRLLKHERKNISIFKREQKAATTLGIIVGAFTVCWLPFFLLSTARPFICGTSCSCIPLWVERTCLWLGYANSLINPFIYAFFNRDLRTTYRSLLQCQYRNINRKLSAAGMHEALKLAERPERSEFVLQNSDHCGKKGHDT
5-hydroxytryptamine receptor 2A, sequence (P14842 whole entry): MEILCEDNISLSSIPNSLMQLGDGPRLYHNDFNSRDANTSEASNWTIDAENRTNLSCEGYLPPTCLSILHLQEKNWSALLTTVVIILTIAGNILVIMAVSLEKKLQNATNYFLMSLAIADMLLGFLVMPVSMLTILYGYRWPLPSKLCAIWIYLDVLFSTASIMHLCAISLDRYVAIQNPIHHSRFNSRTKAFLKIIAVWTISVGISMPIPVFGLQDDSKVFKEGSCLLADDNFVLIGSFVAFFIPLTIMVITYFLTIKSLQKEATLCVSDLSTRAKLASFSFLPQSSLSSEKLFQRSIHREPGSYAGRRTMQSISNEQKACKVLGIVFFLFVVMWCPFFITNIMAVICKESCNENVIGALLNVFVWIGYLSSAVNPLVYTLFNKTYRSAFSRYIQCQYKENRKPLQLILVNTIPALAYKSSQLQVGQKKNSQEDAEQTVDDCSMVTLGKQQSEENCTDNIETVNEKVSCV

Work on `CCCOc1nc2c(c(=O)n(C)c(=O)n2C)n1CCCCN1CCN(c2cccc(Cl)c2)CC1` yielded an Activity (Mus musculus [1]) of -0.9 °C, a Ki [2] of 0.015 µM and a Ki [3] of 0.028 µM. The Ki [4] was 0.125 µM, the Activity (Mus musculus [5]) was -0.7 °C and the Activity (Mus musculus [6]) was -0.6 °C. It also gave an Activity (Mus musculus [7]) of -0.6 °C, an Activity (Mus musculus [8]) of -0.2 °C and an Activity (Mus musculus [9]) of -1.7 °C. It also gave an Activity (Mus musculus [10]) of -1.1 °C, an Activity (Mus musculus [11]) of -1.1 °C and an Activity (Mus musculus [12]) of -1.1 °C. For the same compound, the Activity (Mus musculus [13]) was -1.4 °C.
`CCOc1nc2c(c(=O)n(C)c(=O)n2C)n1CCCCN1CCN(c2cccc(Cl)c2)CC1` gave a Ki [2] of 0.012 µM, a Ki [3] of 0.015 µM and a Ki [4] of 0.051 µM.
`CCCOc1nc2c(c(=O)n(C)c(=O)n2C)n1CCCN1CCN(c2cccc(Cl)c2)CC1` gave a Ki [2] of 0.288 µM, a Ki [3] of 0.025 µM and a Ki [4] of 0.267 µM.
For `CCOc1nc2c(c(=O)n(C)c(=O)n2C)n1CCCN1CCN(c2cccc(Cl)c2)CC1`, the Ki [2] was 0.19 µM, the Ki [3] was 0.023 µM and the Ki [4] was 0.13 µM.
In the case of `CCOc1nc2c(c(=O)n(C)c(=O)n2C)n1CCCN1CCc2ccccc2C1`, the Ki [2] is reported as 1.07 µM, the Ki [3] is reported as 0.59 µM and the Ki [4] is reported as 5.75 µM.
`CCCOc1nc2c(c(=O)n(C)c(=O)n2C)n1CCCCN1CCN(c2ccccc2OC)CC1` showed a Ki [2] of 0.019 µM, a Ki [3] of 0.15 µM and a Ki [4] of 0.16 µM.
Work on `Cn1c(=O)c2c([nH]c(=O)n2CCCCN2CCN(c3ccccc3)CC2)n(C)c1=O` yielded a Ki [2] of 1.5 µM, a Ki [3] of 0.56 µM and a Ki [4] of 1.82 µM.
With `CCOc1nc2c(c(=O)n(C)c(=O)n2C)n1CCCCN1CCN(c2ccccc2)CC1` the Ki [2] was 0.067 µM, the Ki [3] was 0.131 µM and the Ki [4] was 0.197 µM.
`Cn1c(=O)c2c([nH]c(=O)n2CCCCN2CCN(c3cccc(Cl)c3)CC2)n(C)c1=O` gave a Ki [2] of 0.26 µM, a Ki [3] of 0.06 µM and a Ki [4] of 3.67 µM.
`CCOc1nc2c(c(=O)n(C)c(=O)n2C)n1CCCCN1CCN(c2ccccc2OC)CC1.Cl` was tested, and the Activity (Mus musculus [14]) was -0.3 °C, the Activity (Mus musculus [15]) was 4.1 and the Activity (Mus musculus [16]) was 5.8. For the same compound, the Activity (Mus musculus [17]) was 3.8, the Ki [2] was 0.011 µM and the Ki [3] was 0.253 µM. For the same compound, the Ki [4] was 0.054 µM, the Activity (Mus musculus [18]) was -1.5 °C and the Activity (Mus musculus [19]) was -1 °C. It also gave an Activity (Mus musculus [20]) of -0.9 °C, an Activity (Mus musculus [21]) of -0.7 °C and an Activity (Mus musculus [5]) of -2.5 °C. For the same compound, the Activity (Mus musculus [6]) was -1.9 °C, the Activity (Mus musculus [7]) was -1.5 °C and the Activity (Mus musculus [8]) was -1.3 °C. It also gave an Activity (Mus musculus [22]) of -0.5 °C, an Activity (Mus musculus [23]) of 154.4 s and an Activity (Mus musculus [24]) of 126.9 s. The Activity (Mus musculus [25]) was 122.6 s, the Activity (Mus musculus [26]) was 178.2 s and the Activity (Mus musculus [27]) was 125.5. The Activity (Mus musculus [28]) was 56.2, the Activity (Mus musculus [29]) was 11.1 and the Activity (Mus musculus [30]) was 325. It also gave an Activity (Mus musculus [31]) of 193.4 and an Activity (Mus musculus [32]) of 19.5.
For `CCOc1nc2c(c(=O)n(C)c(=O)n2C)n1CCCN1CCN(c2ccccc2OC)CC1`, the Ki [2] was 0.083 µM, the Ki [3] was 0.98 µM and the Ki [4] was 0.41 µM.
